Assay results: PMC7383501 (Diabetes, Obesity & Metabolism, 2020)

What was measured:
[1] = system: patients with T2D; test: Single-dose study: safety and tolerability; assay type: in vivo, human
Procedure, shortened: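 Single ascending s.c. doses of 2–100 μg/kg or placebo (5:1) were given to T2D patients after a 14-day washout of glucose-lowering drugs. Safety assessments covered AE recording, vital signs, 12-lead ECG, clinical laboratory measures and physical examination. The safety set included all patients receiving any study drug.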

[2] = system: anti-efpeglenatide antibodies; test: Repeated-dose study: immunogenicity, bridging ELISA; assay type: in vivo, human; settings: the four patients with antibodies at baseline
Procedure, shortened: (§1)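 Adults aged 18–65 with T2D on stable metformin for ≥3 months, HbA1c 7–10%. Randomized 3:1 to s.c. test compound or placebo with no titration, in six cohorts of 12. Doses were 1, 2 or 4 mg weekly for 8 weeks, or 8, 12 or 16 mg monthly for 9 weeks; follow-up to week 13. Assessments covered AEs, vital signs, 12-lead ECG, clinical laboratory measures, immunogenicity and physical examination. Analysed in the safety set by treatment actually received.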

[3] = system: GLP‐1 receptor; settings: in vitro; compared with other GLP‐1RAs; cited from earlier work
[4] = system: patients with T2D; test: Single-dose study: pharmacodynamics; assay type: in vivo, human; settings: single dose 2–8 μg/kg
Procedure, shortened: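 Pharmacodynamics were assessed from 24-hour glucose profiles, including fasting and postprandial plasma glucose, reported as absolute change from baseline. The PD set comprised all treated patients.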

[5] = Single-dose study: serum pharmacokinetics of efpeglenatide; assay type: in vivo, human; settings: T2D patients, serum ELISA; for tmax: median (min–max)
Procedure, shortened: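 Single s.c. dose (2–100 μg/kg) in T2D patients. Serum concentration–time data were used to derive tmax, terminal t1/2, observed Cmax, AUC(0–last) and AUC(0–inf). Values are geometric mean (%CV of arithmetic mean); tmax is median (min, max). Dose proportionality was explored on log-transformed Cmax and AUC. The PK set comprised dosed patients with sufficient concentration data.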

[6] = system: patients with T2D; test: Repeated-dose study: safety and tolerability; assay type: in vivo, human
Procedure, shortened: as §1

[7] = system: GLP‐1 receptor; settings: in vitro; compared with other GLP‐1RAs; cited from earlier work; remark: listed apart in the source
[8] = system: anti-efpeglenatide antibodies; test: Single-dose study: immunogenicity, bridging ELISA; assay type: in vivo, human; settings: serum, pre-dose, days 28 and 49, follow-up
Procedure, shortened: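 First-in-patient dose escalation in eight cohorts of six T2D patients: single s.c. injection of 2–100 μg/kg test compound or placebo (5:1). Patients were 18–75 years, BMI 25–40 kg/m², HbA1c 6–10%, with a 14-day washout of glucose-lowering drugs before dosing. Immunogenicity was a secondary objective.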

[9] = Repeated-dose study: serum pharmacokinetics of efpeglenatide; assay type: in vivo, human; settings: mean (SD); for Accumulation ratio: AUC0–τ last dose / AUC0–τ first dose; for PTR (peak‐to‐trough ratio): Cmax/Cmin
Procedure, shortened: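 T2D patients on metformin received s.c. doses weekly (168 h interval, eight injections) or monthly (672 h interval, three injections). PK set, grouped by the most recent treatment received. Accumulation ratio was AUC0–τ of the last dose over AUC0–τ of the first dose. Peak-to-trough ratio was Cmax/Cmin. t1/2 was the terminal elimination half-life.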

[10] = system: patients with T2D; test: Repeated-dose study: pharmacodynamics/efficacy; assay type: in vivo, human
Procedure, shortened: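 Multiple-ascending-dose trial in adults with T2D on stable metformin: s.c. doses weekly (1, 2, 4 mg; 8 weeks) or monthly (8, 12, 16 mg; 9 weeks), placebo 3:1, no titration. Primary endpoint was HbA1c change from baseline to […]. Full analysis set by randomized treatment. LS means came from ANCOVA with cohort as main effect and baseline as covariate. Each dose was tested against placebo within its regimen, two-sided at 5%, unadjusted.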

[11] = single s.c. dose 2 μg/kg, geometric mean (%CV)
[12] = single s.c. dose 4 μg/kg, geometric mean (%CV)
[13] = single s.c. dose 8 μg/kg, geometric mean (%CV)
[14] = single s.c. dose 14 μg/kg, geometric mean (%CV)
[15] = single s.c. dose 20 μg/kg, geometric mean (%CV)
[16] = single s.c. dose 40 μg/kg, geometric mean (%CV)
[17] = single s.c. dose 60 μg/kg, geometric mean (%CV)
[18] = single s.c. dose 100 μg/kg, geometric mean (%CV)

## efpeglenatide
[1]
  deaths or serious AEs: no deaths or serious AEs
[1]; 12‐lead ECG
  arrhythmia or ECG changes due to QTc prolongation or conduction disorders: no signs of arrhythmia or ECG changes
[1]; any treatment group
  hypoglycaemia or pancreatitis reported as AEs: No incidences
[2]
  treatment‐emergent or treatment‐induced antibodies: none
[3]
  dissociation from the GLP‐1 receptor: faster dissociation
[4]
  changes in PPG: No notable changes
[4]; compared with the higher doses, data not shown
  reductions in FPG from baseline over 2 weeks: smaller than those observed for the higher doses
[5]; [11]
  AUC(0–last): 2913 (19) ng h/mL
  Cmax: 10.4 (11) ng/mL
[5]; single s.c. dose 2 μg/kg
  tmax: 144.00 (72.06–216.76) h
[5]; [12]
  AUC(0–inf): 9060 (12) ng h/mL
  AUC(0–last): 7911 (12) ng h/mL
  Cmax: 25.7 (16) ng/mL
  t1/2: 144 (10) h
[5]; single s.c. dose 4 μg/kg
  tmax: 72.06 (72.00–216.80) h
[5]; [13]
  Cmax: 45.1 (5) ng/mL
  t1/2: 147 (19) h
[5]; single s.c. dose 8 μg/kg
  tmax: 72.06 (72.00–144.00) h
[5]; [14]
  Cmax: 80.3 (28) ng/mL
  t1/2: 135 (8) h
[5]; single s.c. dose 14 μg/kg
  tmax: 144.00 (72.00–216.76) h
[5]; [15]
  Cmax: 102 (6) ng/mL
  t1/2: 147 (6) h
[5]; single s.c. dose 20 μg/kg
  tmax: 144.00 (72.00–216.78) h
[5]; [16]
  Cmax: 202 (14) ng/mL
  t1/2: 141 (10) h
[5]; single s.c. dose 40 μg/kg
  tmax: 144.00 (72.00–216.78) h
[5]; [17]
  Cmax: 349 (13) ng/mL
  t1/2: 154 (9) h
[5]; single s.c. dose 60 μg/kg
  tmax: 72.00 (72.00–144.00) h
[5]; [18]
  Cmax: 643 (12) ng/mL
  t1/2: 180 (12) h
[5]; single s.c. dose 100 μg/kg
  tmax: 72.00 (72.00–216.90) h
[6]; 16 mg once monthly cohort, more than three patients with moderate vomiting
  dose-escalation stopping criteria: reached the predefined stopping criteria for dose escalation
[6]; any patient receiving efpeglenatide, repeated-dose study
  pancreatic injury: no cases of pancreatic injury
[6]; any treatment group, repeated-dose study
  haematological, serum chemistry or urine analysis variables: no significant change from baseline
[7]
  receptor internalization: reduced receptor internalization
[8]
  development of anti‐efpeglenatide antibodies: No patient
[9]; 1 mg once weekly s.c., τ 168 h
  Accumulation ratio: 3.49 (2.16)
[9]; 1 mg once weekly s.c.
  PTR (peak‐to‐trough ratio): 1.40 (0.49)
[9]; 2 mg once weekly s.c., τ 168 h
  Accumulation ratio: 3.51 (0.68)
[9]; 2 mg once weekly s.c.
  PTR (peak‐to‐trough ratio): 1.42 (0.21)
[9]; 4 mg once weekly s.c., τ 168 h
  Accumulation ratio: 3.71 (1.87)
[9]; 4 mg once weekly s.c.
  PTR (peak‐to‐trough ratio): 1.32 (0.12)
[9]; 8 mg once monthly s.c., τ 672 h
  Accumulation ratio: 1.07 (0.10)
[9]; 8 mg once monthly s.c.
  PTR (peak‐to‐trough ratio): 10.35 (7.28)
[9]; 12 mg once monthly s.c.
  PTR (peak‐to‐trough ratio): 5.86 (1.10)
[9]; 16 mg once monthly s.c.
  PTR (peak‐to‐trough ratio): 12.94 (7.55)
[10]; 8 mg once monthly, day 57, P = 0.006
  LS mean change in HbA1c compared with placebo: statistically significant LS mean decreases
[10]; 12 mg once monthly, day 57, P = 0.015
  LS mean change in HbA1c compared with placebo: statistically significant LS mean decreases
[10]; 16 mg once monthly, day 57
  LS mean change in HbA1c compared with placebo: not statistically significant
[10]; all once‐monthly dose groups (8, 12, 16 mg), day 29, P ≤0.047 for all, ANCOVA
  LS mean change in HbA1c compared with placebo: significant decreases
[10]; each once‐weekly dose group (1, 2, 4 mg), day 29, P ≤0.003 for all, ANCOVA
  LS mean change in HbA1c compared with placebo: Significant decreases
[10]; each once‐weekly dose group (1, 2, 4 mg), day 57, P ≤0.021 for all, ANCOVA
  LS mean change in HbA1c compared with placebo: Significant decreases
